Screening data (PubChem)
A1 apoptosis 2: A1 inhibitors via caspase activation, primary screen, cell-based, luminescence, HTS, two replicates | MEF A1-2A-BIM cells, caspase-Glo luminescence, 3 h; percent of clofoctol response, DMSO zero | caspase activation, % (concentration not given with the values) | AID 2465, 2010 | 24,000 tested, under 10 active; in the data active = caspase activation above about 5.9%; inconclusive = no clear call, values can overlap the other calls; inactive = below about 2.2%
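Test system – A1-2A-BIM-expressing MEF cells · Input – 2500 cells/well · Medium – RPMI-1640 growth medium with 10% FBS · Compound dosing – 50 nL pinned compound · Timing – 3 h compound exposure at 37 °C · Technique – Caspase-Glo luminescence (DEVD substrate) · Evaluation – Caspase-3/7 activity from luminescence increase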
INS-1E ATP HTS: protection of INS-1E cells from cytokine death, primary screen, ATP luminescence, single point. hit rate 0.1% among 20,000. protection from cytokine-induced ATP loss, % at 10 µM. INS-1E cytokine-induced death, 48 h; normalised: neutral wells 0, positive control 100;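 active = mean replicate protection from cytokine-induced ATP loss at least 50% and at least 75% of replicates each reaching 50%; inconclusive = meets only one of the two criteria, mean or replicate share; inactive = fails both the mean and replicate share criteria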
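Assay system: INS-1E rat cells / Quantity: 8000 cells per well / Medium: RPMI without phenol red, 5% FBS / Probe or stimulus: three-cytokine cocktail (IFN-γ, TNF-α, IL-1β) / Dosing: one compound concentration, pin transfer / Timing: 48 h co-treatment, 10 min post-lysis read / Technique: CellTiter-Glo luminescence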
T cruzi intra: inhibitors of intracellular Trypanosoma cruzi, primary screen, cell-based, plate reader, single point, set 2; intracellular Trypanosoma cruzi in host cells; hit rate 4.9% among 22,000; activity score (inhibition), % at 5.01 µM; in the data active = activity score above about 55%; inconclusive = no clear call, values can overlap the other calls;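 note: parasites and compound incubated about four days before reading; 0% = median of neutral control wells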
The depositor's hits bear a star; ? = inconclusive; · = not tested or not shown. The entries come from a sample that favours hits as a whole.

SMILES	A1 apoptosis 2	INS-1E ATP HTS	T cruzi intra
C[C@H]1CN([C@@H](C)CO)C(=O)c2cc(NS(=O)(=O)c3ccc(Cl)cc3)ccc2O[C@@H]1CN(C)Cc1ccc(Cl)c(Cl)c1	0	-13	46
C[C@H](CO)N1C[C@H](C)[C@H](CN(C)Cc2ccc(C(=O)Nc3ccccc3N)cc2)Oc2c(NC(=O)NC3CCCCC3)cccc2C1=O	-1	-9	58*
Cc1ccsc1/C=N/NC(=O)c1ccccc1O	·	-3	-15
COc1ccc(NC(=O)Nc2ccc3c(c2)CC(=O)N([C@H](C)CO)C[C@H](C)[C@H](CN(C)Cc2ccc(-c4ccccc4)cc2)O3)cc1	0	-36	15
C[C@H](CO)N1C[C@H](C)[C@H](CN(C)C(=O)Nc2ccccc2)Oc2c(NC(=O)c3ccncc3)cccc2C1=O	-1	8	78*
C[C@@H]1CCCCO[C@H](CN(C)C(=O)Cc2ccccc2)[C@@H](C)CN([C@@H](C)CO)C(=O)c2cc(NC(=O)Cc3ccccc3)ccc2O1	0	·	·
C[C@@H]1CN([C@@H](C)CO)C(=O)Cc2cc(NS(=O)(=O)c3cccs3)ccc2O[C@@H]1CN(C)Cc1ccc(Oc2ccccc2)cc1	·	-20	63*
O=C(CCCCCC(=O)N/N=C/c1ccccc1O)NO	0	·	·
C[C@H]1CN([C@@H](C)CO)C(=O)Cc2cc(NS(=O)(=O)c3ccc(Cl)cc3)ccc2O[C@H]1CN(C)Cc1ccc(Oc2ccccc2)cc1	-1	-10	7
C[C@@H]1CCCCO[C@@H](CN(C)Cc2ccccc2)[C@@H](C)CN([C@@H](C)CO)C(=O)c2cc(NC(=O)Nc3ccc(C(F)(F)F)cc3)ccc2O1	1	·	·
COc1ccc(CN(C)C[C@@H]2Oc3ccc(NC(=O)Cc4ccccc4)cc3CC(=O)N([C@H](C)CO)C[C@H]2C)cc1	-1	9	54
COc1ccc(CN(C)C[C@H]2Oc3ccc(NS(=O)(=O)c4ccc(Cl)cc4)cc3CC(=O)N([C@H](C)CO)C[C@H]2C)cc1	-1	-5	71*
C[C@@H]1CCCCO[C@@H](CN(C)Cc2ccc(C(F)(F)F)cc2)[C@@H](C)CN([C@H](C)CO)C(=O)c2cc(NC(=O)c3ccccc3)ccc2O1	·	-11	63*
COc1cc(O)cc(OC)c1/C=N/NC(=O)CCCCCC(=O)Nc1ccccc1O	1	6	-7
COC(=O)CCCCCCC(=O)N/N=C/c1ccc(-c2cccc(Cl)c2)o1	-3	5	27
C[C@H](CO)N1C[C@H](C)[C@H](CN(C)Cc2ccc(C(=O)Nc3ccccc3N)cc2)Oc2c(NC(=O)Nc3cccc4ccccc34)cccc2C1=O	0	·	·
C[C@@H]1CN([C@@H](C)CO)C(=O)c2cccc(NS(=O)(=O)c3ccc(Cl)cc3)c2O[C@@H]1CN(C)C(=O)Nc1ccc(C(F)(F)F)cc1	0	-91	83*
C[C@H](CO)N1C[C@H](C)[C@@H](CN(C)Cc2ccc3c(c2)OCO3)Oc2ccc(NC(=O)CCCCCC(=O)Nc3ccccc3N)cc2C1=O	1	8	-16
C[C@H](CO)N1C[C@H](C)[C@@H](CN(C)CC2CCCCC2)Oc2ccc(NS(=O)(=O)c3ccc(Cl)cc3)cc2CC1=O	0	·	·
C[C@H](CO)N1C[C@H](C)[C@H](CN(C)S(=O)(=O)c2ccccc2)Oc2ccc(NS(=O)(=O)c3ccc(F)cc3)cc2C1=O	-1	-5	58*
C[C@@H]1CN([C@H](C)CO)C(=O)c2cc(NC(=O)NC3CCCCC3)ccc2O[C@@H]1CN(C)S(=O)(=O)c1cn(C)cn1	1	9	4
COc1ccc(NC(=O)N(C)C[C@@H]2OCCCC[C@@H](C)Oc3ccc(NS(=O)(=O)c4cccs4)cc3C(=O)N([C@H](C)CO)C[C@@H]2C)cc1	·	1	-25
C[C@@H]1CCCCO[C@H](CN(C)C)[C@@H](C)CN([C@@H](C)CO)C(=O)c2cc(NC(=O)c3ccncc3)ccc2O1	-1	·	·
C[C@@H]1CN([C@@H](C)CO)C(=O)c2cc(NC(=O)Nc3ccc(C(F)(F)F)cc3)ccc2O[C@@H]1CN(C)S(=O)(=O)c1ccc(F)cc1	-1	-13	68*
C[C@@H]1CCCCO[C@H](CN(C)C)[C@H](C)CN([C@@H](C)CO)C(=O)c2cc(NC(=O)CCC(F)(F)F)ccc2O1	0	·	·
C[C@H]1CN([C@@H](C)CO)C(=O)Cc2cc(NC(=O)Cc3ccccc3)ccc2O[C@@H]1CN(C)Cc1ccc(-c2ccccc2)cc1	·	-19	64*
C[C@@H]1CN([C@H](C)CO)C(=O)Cc2cc(NC(=O)Nc3ccc(C(F)(F)F)cc3)ccc2O[C@@H]1CN(C)S(C)(=O)=O	·	1	11
C[C@@H]1CN([C@H](C)CO)C(=O)c2cc(NS(=O)(=O)c3cccs3)ccc2O[C@@H]1CN(C)Cc1ccc(C(=O)Nc2ccccc2N)cc1	·	30	64*
